Calls of active or inactive are those of the source. The calls are words filed in the database; no cut-off is given here.
What was measured:
[1] = target: Voltage-gated inwardly rectifying potassium channel KCNH2 (Homo sapiens, UniProt Q12809); test: Inhibition of human ERG expressed in CHO cells by automated patch-clamp assay; format: cell-based
How it was run: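 Read-out is an IC50 in µM for hERG inhibition, measured by automated patch-clamp on CHO cells.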

[2] = target: T1, 5-hydroxytryptamine receptor 2B (Homo sapiens, UniProt P41595); test: Agonist activity at human 5-HT2B receptor expressed in Flp-IN HEK293 cells assessed as induction of calcium flux up to 10 uM measured every second for 5 mins by Fluo-4 dye based FLIPR assay; format: cell-based; settings: hek293, 5 min
[3] = target: T1, 5-hydroxytryptamine receptor 2B; test: Displacement of [3H]-LSD from human 5-HT2B receptor expressed in HEKT cells after 90 mins by scintillation counting method; format: cell-based
[4] = tested on: Mus musculus; test: Toxicity in C57BL/6J mouse assessed as reduction in baseline locomotive activity at 10 to 20 mg/kg, ip after 15 mins; format: organism-based; settings: in vivo
[5] = tested on: Mus musculus; test: Antipsychotic activity in AMPH-induced hyperactivity C57BL/6J mouse model assessed as reduction in amphetamine-induced hyper-locomotion at 20 mg/kg, ip preincubated for 15 mins followed by AMPH addition measured after 90 mins; format: functional, organism-based
[6] = tested on: Mus musculus; test: Antipsychotic activity in AMPH-induced hyperactivity C57BL/6J mouse model assessed as reduction in amphetamine-induced hyper-locomotion at 10 mg/kg, ip preincubated for 15 mins followed by AMPH addition measured after 90 mins; format: functional, organism-based
[7] = tested on: Mus musculus; test: Antipsychotic activity in PCP-induced hyperactivity C57BL/6J mouse model assessed as reduction in PCP-induced hyper-locomotion at 10 to 20 mg/kg, ip preincubated for 15 mins followed by PCP addition measured after 60 mins; format: functional, organism-based
How it was run: (§1)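 Male C57BL/6J mice, 9–10 weeks old. […] PCP 5 mg/kg followed, with activity recorded a further 60 min. Read-out was total distance from infrared beam breaks, analysed by one-way ANOVA.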

[8] = target: T2, 5-hydroxytryptamine receptor 2C (Homo sapiens) (UniProt P28335); test: Agonist activity at human 5-HT2C-INI receptor isoform expressed in Flp-IN HEK293 cells assessed as induction of Gq-mediated calcium flux measured every second for 5 mins by Fluo-4 dye based FLIPR assay relative to serotonin; format: functional, cell-based
T2 sequence (whole entry): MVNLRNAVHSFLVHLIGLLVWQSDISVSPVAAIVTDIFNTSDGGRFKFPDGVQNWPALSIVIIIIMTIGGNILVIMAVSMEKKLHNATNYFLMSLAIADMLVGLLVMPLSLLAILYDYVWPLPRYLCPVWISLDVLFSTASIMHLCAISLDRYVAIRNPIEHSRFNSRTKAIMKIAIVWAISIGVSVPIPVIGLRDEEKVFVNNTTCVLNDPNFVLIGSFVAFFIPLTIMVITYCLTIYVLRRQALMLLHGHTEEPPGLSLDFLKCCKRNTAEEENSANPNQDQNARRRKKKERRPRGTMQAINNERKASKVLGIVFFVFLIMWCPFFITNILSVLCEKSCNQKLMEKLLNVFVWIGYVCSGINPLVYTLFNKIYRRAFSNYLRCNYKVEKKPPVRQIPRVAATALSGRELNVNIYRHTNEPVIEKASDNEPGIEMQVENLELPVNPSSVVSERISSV

[9] = target: 5-HT2A receptor (Homo sapiens, UniProt P28223); test: Agonist activity at human 5-HT2A receptor expressed in Flp-IN HEK293 cells assessed as induction of calcium flux measured every second for 5 mins by Fluo-4 dye based FLIPR assay relative to serotonin; format: cell-based; settings: Flp-IN HEK293 cells expressing human 5-HT2A receptor
[10] = target: T2, 5-hydroxytryptamine receptor 2C (Homo sapiens); test: Agonist activity at tTA containing TEV cleavage site-fused 5-HT2C-INI receptor isoform (unknown origin) expressed in TEV-fused beta-arrestin2 expressing HEK cells assessed as induction of beta-arrestin2 recruitment after 20 hrs by Tango assay relative to serotonin; format: cell-based
How it was run: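 HTLA cells (HEK cells with TEV-fused β-arrestin-2 and tTA-driven luciferase) transfected with tTA-fused 5-HT2C-INI receptor carrying a TEV site. Luminescence read after 20 min lysis at room temperature. Normalized to % 5-HT and fitted sigmoidally. NA means no activity up to 10 μM. Mean of n = 3.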

[11] = target: T3, CYP1A2 (Homo sapiens, UniProt P05177); test: in vitro; settings: liver microsomes, probe phenacetin
T3 sequence (P05177 whole entry): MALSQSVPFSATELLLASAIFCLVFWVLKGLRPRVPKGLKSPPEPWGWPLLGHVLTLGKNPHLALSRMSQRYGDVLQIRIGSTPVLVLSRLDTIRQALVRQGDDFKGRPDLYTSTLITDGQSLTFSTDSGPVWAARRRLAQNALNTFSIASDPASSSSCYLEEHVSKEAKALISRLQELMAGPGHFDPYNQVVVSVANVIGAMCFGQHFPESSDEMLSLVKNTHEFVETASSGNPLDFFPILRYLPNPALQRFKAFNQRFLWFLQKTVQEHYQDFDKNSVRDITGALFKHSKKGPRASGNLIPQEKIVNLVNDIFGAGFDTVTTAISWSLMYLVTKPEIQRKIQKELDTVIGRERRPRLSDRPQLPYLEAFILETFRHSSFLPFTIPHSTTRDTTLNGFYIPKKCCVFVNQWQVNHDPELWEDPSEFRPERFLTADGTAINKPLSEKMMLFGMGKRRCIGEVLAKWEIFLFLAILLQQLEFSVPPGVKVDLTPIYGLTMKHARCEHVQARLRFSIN

[12] = target: CYP2C9 (Homo sapiens, UniProt P11712); test: in vitro; settings: liver microsomes, probe tolbutamide
[13] = target: CYP2D6 (Homo sapiens, UniProt P10635); test: in vitro; settings: liver microsomes, probe dextromethorphan
[14] = target: CYP3A4 (Homo sapiens, UniProt P08684); test: in vitro; settings: liver microsomes, probe midazolam
[15] = target: T4, 5-hydroxytryptamine receptor 2C (Rattus norvegicus, UniProt P08909); test: Agonist activity at rat 5-HT2C receptor expressed in African clawed frog oocytes assessed as increase in current amplitude; format: cell-based
T4 sequence (P08909 whole entry): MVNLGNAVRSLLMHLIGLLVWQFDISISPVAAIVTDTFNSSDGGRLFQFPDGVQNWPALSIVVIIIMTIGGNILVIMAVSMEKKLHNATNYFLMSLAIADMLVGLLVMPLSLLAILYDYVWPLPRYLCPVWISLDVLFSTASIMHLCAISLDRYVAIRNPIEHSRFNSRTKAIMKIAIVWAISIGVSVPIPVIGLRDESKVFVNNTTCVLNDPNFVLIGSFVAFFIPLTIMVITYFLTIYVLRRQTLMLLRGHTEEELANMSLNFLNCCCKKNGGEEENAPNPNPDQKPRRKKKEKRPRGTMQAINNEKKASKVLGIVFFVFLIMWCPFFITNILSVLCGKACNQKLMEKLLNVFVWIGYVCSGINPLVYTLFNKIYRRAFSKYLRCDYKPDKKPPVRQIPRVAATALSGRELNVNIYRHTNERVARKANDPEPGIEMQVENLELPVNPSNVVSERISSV

[16] = target: 5-HT2A receptor (Rattus norvegicus, UniProt P14842); test: Agonist activity at rat 5-HT2A receptor expressed in African clawed frog oocytes assessed as increase in current amplitude relative to 5-HT; format: cell-based; settings: African clawed frog oocytes expressing rat 5-HT2A receptor
[17] = tested on: Mus musculus; test: Toxicity in C57BL/6J mouse assessed as reduction in baseline locomotive activity at 3 mg/kg, ip after 15 mins; format: organism-based; settings: in vivo
[18] = tested on: Mus musculus; test: Antipsychotic activity in AMPH-induced hyperactivity C57BL/6J mouse model assessed as reduction in amphetamine-induced hyper-locomotion at 3 mg/kg, ip preincubated for 15 mins followed by AMPH addition measured after 90 mins; format: functional, organism-based
[19] = tested on: Mus musculus; test: Antipsychotic activity in PCP-induced hyperactivity C57BL/6J mouse model assessed as reduction in PCP-induced hyper-locomotion at 3 mg/kg, ip preincubated for 15 mins followed by PCP addition measured after 60 mins; format: functional, organism-based; how it was run: as §1

T1 sequence (P41595 whole entry): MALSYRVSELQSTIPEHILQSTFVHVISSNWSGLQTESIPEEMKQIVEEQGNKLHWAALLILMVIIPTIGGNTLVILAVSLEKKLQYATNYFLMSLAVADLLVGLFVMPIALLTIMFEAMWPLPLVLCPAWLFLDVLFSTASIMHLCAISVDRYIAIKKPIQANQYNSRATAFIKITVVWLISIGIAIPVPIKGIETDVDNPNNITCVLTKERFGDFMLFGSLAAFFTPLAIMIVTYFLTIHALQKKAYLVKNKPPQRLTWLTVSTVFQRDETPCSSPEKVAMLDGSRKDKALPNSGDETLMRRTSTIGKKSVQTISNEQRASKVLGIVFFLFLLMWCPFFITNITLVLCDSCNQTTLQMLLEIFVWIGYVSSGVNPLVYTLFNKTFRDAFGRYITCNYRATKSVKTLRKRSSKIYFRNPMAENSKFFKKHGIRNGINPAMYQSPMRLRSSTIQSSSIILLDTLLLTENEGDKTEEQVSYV
Chain of 5-HT2A receptor (Homo sapiens, UniProt P28223) (P28223 whole entry, the tested form may be a part, canonical isoform): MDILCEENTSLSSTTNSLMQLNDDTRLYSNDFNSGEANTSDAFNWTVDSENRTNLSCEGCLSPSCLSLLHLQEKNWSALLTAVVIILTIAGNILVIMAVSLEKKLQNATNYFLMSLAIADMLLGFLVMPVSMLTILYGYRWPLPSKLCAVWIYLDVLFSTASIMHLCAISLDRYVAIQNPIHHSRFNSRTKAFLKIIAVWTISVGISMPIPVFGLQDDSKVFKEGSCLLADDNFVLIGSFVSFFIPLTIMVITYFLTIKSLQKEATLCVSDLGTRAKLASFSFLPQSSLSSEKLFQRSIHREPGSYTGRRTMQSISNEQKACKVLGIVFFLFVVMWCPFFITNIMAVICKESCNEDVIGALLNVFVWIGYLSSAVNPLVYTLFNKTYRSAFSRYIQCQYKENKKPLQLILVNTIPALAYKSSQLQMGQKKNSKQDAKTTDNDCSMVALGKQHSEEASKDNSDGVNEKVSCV
Chain of CYP2D6 (P10635 whole entry): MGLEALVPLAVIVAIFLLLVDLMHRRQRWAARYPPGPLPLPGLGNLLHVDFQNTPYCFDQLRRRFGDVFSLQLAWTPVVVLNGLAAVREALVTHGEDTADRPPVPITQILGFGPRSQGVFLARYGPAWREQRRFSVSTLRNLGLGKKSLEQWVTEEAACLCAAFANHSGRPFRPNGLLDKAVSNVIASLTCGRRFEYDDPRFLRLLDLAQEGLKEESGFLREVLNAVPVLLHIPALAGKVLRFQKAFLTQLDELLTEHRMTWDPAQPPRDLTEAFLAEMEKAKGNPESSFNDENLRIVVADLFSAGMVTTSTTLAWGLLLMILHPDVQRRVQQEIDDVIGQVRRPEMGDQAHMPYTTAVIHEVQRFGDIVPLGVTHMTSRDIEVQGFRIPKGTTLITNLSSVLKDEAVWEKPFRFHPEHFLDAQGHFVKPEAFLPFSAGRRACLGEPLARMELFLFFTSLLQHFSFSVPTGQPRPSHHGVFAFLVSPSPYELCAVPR
Chain of Voltage-gated inwardly rectifying potassium channel KCNH2 (Q12809 whole entry): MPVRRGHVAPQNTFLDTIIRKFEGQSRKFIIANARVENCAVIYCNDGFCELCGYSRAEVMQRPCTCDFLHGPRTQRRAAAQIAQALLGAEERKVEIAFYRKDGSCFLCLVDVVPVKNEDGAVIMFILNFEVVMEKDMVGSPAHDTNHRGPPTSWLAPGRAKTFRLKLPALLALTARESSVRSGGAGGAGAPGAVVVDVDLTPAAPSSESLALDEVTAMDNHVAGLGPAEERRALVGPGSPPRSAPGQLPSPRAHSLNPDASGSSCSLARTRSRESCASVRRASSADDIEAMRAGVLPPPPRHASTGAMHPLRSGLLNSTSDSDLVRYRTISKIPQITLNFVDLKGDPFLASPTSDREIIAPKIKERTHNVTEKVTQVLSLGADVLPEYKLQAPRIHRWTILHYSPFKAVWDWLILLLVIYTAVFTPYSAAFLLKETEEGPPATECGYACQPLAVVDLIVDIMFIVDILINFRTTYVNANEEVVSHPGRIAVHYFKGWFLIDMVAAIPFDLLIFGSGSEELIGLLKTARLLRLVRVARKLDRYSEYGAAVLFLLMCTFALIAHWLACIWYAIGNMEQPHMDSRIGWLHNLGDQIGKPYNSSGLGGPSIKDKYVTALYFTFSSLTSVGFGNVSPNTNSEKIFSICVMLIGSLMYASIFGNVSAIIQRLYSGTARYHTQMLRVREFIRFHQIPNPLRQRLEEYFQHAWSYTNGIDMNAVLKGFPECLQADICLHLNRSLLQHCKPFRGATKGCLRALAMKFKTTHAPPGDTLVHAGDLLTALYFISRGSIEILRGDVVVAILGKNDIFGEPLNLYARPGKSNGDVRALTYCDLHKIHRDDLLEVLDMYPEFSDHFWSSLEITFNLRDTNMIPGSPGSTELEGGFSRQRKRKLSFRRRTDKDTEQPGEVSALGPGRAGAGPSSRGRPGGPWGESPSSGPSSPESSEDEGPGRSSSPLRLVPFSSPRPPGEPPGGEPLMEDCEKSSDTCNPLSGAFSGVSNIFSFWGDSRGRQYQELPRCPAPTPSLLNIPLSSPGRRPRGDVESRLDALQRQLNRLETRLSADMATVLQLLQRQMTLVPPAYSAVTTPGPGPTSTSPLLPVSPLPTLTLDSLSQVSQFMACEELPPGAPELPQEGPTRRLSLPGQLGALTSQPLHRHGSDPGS
Chain of CYP3A4 (P08684 whole entry): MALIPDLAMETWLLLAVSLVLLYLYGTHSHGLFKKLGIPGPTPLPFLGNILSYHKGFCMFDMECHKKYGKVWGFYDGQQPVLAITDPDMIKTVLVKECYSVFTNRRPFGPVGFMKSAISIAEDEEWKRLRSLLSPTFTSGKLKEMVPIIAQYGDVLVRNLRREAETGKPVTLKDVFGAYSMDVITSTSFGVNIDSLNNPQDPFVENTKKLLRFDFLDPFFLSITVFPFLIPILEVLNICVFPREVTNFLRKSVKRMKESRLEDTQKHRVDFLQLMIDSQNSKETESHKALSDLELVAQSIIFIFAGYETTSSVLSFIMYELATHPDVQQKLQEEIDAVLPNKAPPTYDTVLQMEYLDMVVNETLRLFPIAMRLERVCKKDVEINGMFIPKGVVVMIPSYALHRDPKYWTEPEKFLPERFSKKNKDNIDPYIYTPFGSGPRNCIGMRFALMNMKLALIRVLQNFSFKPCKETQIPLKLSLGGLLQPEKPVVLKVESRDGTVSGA
Chain of CYP2C9 (P11712 whole entry): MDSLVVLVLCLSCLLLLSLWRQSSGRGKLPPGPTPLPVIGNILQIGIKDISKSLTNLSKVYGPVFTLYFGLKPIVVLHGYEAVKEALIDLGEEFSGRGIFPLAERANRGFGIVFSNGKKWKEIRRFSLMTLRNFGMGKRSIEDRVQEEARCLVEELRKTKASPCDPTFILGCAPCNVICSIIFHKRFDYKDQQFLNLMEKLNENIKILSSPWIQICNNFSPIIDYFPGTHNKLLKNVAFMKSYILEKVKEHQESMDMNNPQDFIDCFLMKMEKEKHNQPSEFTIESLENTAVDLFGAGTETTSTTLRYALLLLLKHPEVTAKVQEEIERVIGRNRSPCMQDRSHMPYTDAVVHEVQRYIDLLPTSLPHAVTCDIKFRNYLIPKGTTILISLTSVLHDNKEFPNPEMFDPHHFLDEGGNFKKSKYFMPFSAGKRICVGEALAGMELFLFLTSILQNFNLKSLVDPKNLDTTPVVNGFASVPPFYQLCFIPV
Chain of 5-HT2A receptor (Rattus norvegicus, UniProt P14842) (P14842 whole entry): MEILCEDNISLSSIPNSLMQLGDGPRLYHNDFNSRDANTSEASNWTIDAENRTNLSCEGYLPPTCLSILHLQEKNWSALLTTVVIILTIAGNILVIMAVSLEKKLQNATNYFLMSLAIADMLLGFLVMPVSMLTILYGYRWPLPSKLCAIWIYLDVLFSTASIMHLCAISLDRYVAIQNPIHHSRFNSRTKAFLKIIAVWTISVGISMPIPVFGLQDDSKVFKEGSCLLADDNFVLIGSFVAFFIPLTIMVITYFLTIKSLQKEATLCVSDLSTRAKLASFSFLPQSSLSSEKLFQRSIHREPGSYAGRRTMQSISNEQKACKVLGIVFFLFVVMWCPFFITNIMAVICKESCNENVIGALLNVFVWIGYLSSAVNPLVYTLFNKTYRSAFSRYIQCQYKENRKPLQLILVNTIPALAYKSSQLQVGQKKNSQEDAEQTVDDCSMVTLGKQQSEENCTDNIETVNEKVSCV

SMILES: COc1ccccc1CNC[C@H]1C[C@@H]1c1cc(F)ccc1OC.Cl
- IC50 [1]: 1.4 µM
- Activity [2]: Not Active
- Ki [3]: 0.411 µM
- Activity [4]: Non-Toxic
- Activity [5]: Active
- Activity [6]: inactive
- Activity [7]: inactive
- Emax [8]: 92%
- Emax at 5 min [9]: 63%
- Emax [10]: 43%
- inhibition at 10 µM [11]: 20.5%
- inhibition at 10 µM [12]: 9.3%
- inhibition at 10 µM [13]: 68.9%
- inhibition at 10 µM [14]: 85.6%

SMILES: COc1cc(CC(C)N)c(OC)cc1I (centres undefined)
- EC50 [15]: 0.178 µM
- Emax [16]: 46%

SMILES: C[C@H]1CNCCc2ccc(Cl)cc21 [LORCASERIN]
- Activity [17]: Toxic
- Activity [18]: Active
- Activity [19]: inactive

— ChEMBL document CHEMBL4011649 (J Med Chem, 2017)
